Calls of active or inactive are those of the source. No cut-off for these calls is given here.
Tests used:
[1] = target: Heat shock protein beta-1 (Homo sapiens) (UniProt P04792); test: Enhancement of HSP27 Ser78 phosphorylation in human HeLa cells at 50 ug/mL treated for 1 hr; assay type: cell-based
Summary of the method: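 HeLa cells in DMEM + 10% calf serum, exponentially growing, exposed 1 h to 50 μg/ml compound; total cell extracts probed by Western blot with rabbit antibody to human HSP27 phospho-Ser78, alkaline phosphatase-conjugated goat anti-rabbit secondary, colorimetric detection.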

[2] = Inhibition of CK2 assessed as level of ATP utilized by luciferase-based bioluminescence assay
[3] = Inhibition of CAMK2 assessed as level of ATP utilized by luciferase-based bioluminescence assay
Jurkat [4] = test: Inhibition of heat-induced HSP70 expression in human Jurkat cells at 50 ug/mL treated for 1 hr before heat induction by Western blot; assay type: functional, cell-based
Jurkat [5] = test: Inhibition of heat-induced increase in nuclear HSF1 protein level in human Jurkat cells at 50 ug/mL treated for 1 hr before heat induction by Western blot; assay type: functional, cell-based
Summary of the method: (§1)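 Cells were pretreated with compound for 1 h, then heat-shocked at 43 °C for 30 min. Nuclear extracts, the same ones prepared for EMSA, were analysed by Western blot with rabbit anti-HSF1 and goat anti-rabbit HRP, with chemiluminescent detection. Nuclear HSF1 level was read from band intensity. The phosphorylation state was read as reduced gel mobility of the HSF1 band.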

HeLa [6] = test: Inhibition of heat-induced increase in nuclear HSF1 protein level in human HeLa cells at 50 ug/mL treated for 1 hr before heat induction by Western blot; assay type: functional, cell-based; summary of the method: as §1
Jurkat [7] = test: Inhibition of heat-induced increase in nuclear HSF1 protein phosphorylation in human Jurkat cells assessed as decrease in protein mobility at 50 ug/mL treated for 1 hr before heat induction by EMSA; assay type: functional, cell-based; summary of the method: as §1
HeLa [8] = test: Inhibition of heat-induced increase in nuclear HSF1 protein phosphorylation in human HeLa cells assessed as decrease in protein mobility at 50 ug/mL treated for 1 hr before heat induction by EMSA; assay type: functional, cell-based; summary of the method: as §1

Sequence of Heat shock protein beta-1 (Homo sapiens) (P04792 whole entry): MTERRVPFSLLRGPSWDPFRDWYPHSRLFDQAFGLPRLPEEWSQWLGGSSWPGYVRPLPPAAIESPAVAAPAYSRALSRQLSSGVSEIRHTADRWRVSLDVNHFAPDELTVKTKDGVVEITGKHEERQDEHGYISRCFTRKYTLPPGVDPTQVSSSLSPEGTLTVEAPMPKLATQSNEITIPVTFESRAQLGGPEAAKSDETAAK

SMILES	Activity [1]	IC50 [2] [µM]	IC50 [3] [µM]	Activity (Jurkat [4])	Activity (Jurkat [5])	Activity (HeLa [6])	Activity (Jurkat [7])	Activity (HeLa [8])
COc1ccc(-c2oc3cc(O)cc(O)c3c(=O)c2O)cc1O [TAMARIXETIN]	inactive	> 100	16.4	–	–	–	–	–
COc1cc(O)c2c(=O)c(O)c(-c3ccc(O)c(O)c3)oc2c1 [RHAMNETIN]	Active	9.7	8.9	Active	–	–	–	–
O=C(O)COc1c(-c2ccc(O)c(O)c2)oc2cc(O)cc(O)c2c1=O	inactive	2.45	> 100	inactive	–	–	–	–
O=C(O)COc1cc(O)c2c(=O)c(O)c(-c3ccc(O)c(O)c3)oc2c1	inactive	9.7	9.3	inactive	–	–	–	–
COc1cc(-c2oc3cc(O)cc(O)c3c(=O)c2O)ccc1O [ISORHAMNETIN]	inactive	0.5	0.91	Active	–	–	–	–
COC(=O)COc1cc(O)c2c(=O)c(O)c(-c3ccc(O)c(O)c3)oc2c1	Active	0.85	9.1	Active	–	–	–	–
COc1cc(O)cc2oc(-c3ccc(O)c(O)c3)c(O)c(=O)c12	inactive	> 100	4	inactive	–	–	–	–
O=c1c(O)c(-c2ccc(O)c(O)c2)oc2cc(O)cc(O)c12 [QUERCETIN]	Active	5.6	3.3	Active	inactive	inactive	Active	Active
COc1c(-c2ccc(O)c(O)c2)oc2cc(O)cc(O)c2c1=O [3-O-METHYLQUERCETIN]	inactive	0.83	> 100	inactive	–	–	–	–
COC(=O)COc1cc(O)cc2oc(-c3ccc(O)c(O)c3)c(O)c(=O)c12	inactive	> 100	69	inactive	–	–	–	–
COC(=O)COc1cc(-c2oc3cc(O)cc(O)c3c(=O)c2O)ccc1O	inactive	53	6.3	Active	–	–	–	–

From ChEMBL document CHEMBL1153987 (J Med Chem, 2009)
